Test results as given in the M2OR odorant receptor database.

Experiments:
Settings in all cases: stereoisomer not certain
UniProt Q8VG27 = target: T1, UniProt Q8VG27
T1 sequence (whole entry): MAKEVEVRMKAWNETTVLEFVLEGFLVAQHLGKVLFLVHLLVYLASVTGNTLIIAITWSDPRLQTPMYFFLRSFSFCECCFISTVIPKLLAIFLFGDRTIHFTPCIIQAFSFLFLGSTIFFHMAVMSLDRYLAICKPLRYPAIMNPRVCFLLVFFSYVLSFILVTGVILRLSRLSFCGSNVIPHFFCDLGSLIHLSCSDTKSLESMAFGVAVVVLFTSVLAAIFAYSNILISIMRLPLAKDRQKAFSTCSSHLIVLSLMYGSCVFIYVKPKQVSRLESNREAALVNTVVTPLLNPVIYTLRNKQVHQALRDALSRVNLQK
How it was run: (§1)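 Each entry records the cell line, G-protein, co-transfected protein and tags used. Methods varied with the source, often transient luciferase assays in mammalian cell lines. A receptor–molecule pair is called responsive (active) if the original authors judged its signal statistically different from baseline and non-responsive (inactive) otherwise.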

UniProt Q8VG49 = target: T2, UniProt Q8VG49
T2 sequence (whole entry): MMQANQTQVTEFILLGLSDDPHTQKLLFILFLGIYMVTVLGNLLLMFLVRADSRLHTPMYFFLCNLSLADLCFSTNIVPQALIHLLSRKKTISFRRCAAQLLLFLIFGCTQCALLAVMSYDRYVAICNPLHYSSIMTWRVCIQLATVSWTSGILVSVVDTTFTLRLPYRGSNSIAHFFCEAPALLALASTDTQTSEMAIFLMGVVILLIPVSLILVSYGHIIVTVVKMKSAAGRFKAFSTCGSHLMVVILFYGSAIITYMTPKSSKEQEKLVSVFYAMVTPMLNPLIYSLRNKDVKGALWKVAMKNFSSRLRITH
How it was run: as §1

UniProt Q8VG53 = target: T3, UniProt Q8VG53
T3 sequence (whole entry): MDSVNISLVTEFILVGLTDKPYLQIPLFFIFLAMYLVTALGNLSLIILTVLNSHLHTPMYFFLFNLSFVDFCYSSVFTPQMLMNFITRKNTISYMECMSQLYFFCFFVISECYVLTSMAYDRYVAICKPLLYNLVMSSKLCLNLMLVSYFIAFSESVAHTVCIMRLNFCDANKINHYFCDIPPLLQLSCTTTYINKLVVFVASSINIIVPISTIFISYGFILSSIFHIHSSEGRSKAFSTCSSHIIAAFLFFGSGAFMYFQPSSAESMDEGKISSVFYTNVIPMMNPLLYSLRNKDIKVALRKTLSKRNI
How it was run: as §1

UniProt Q8VG64 = target: T4, UniProt Q8VG64
T4 sequence (whole entry): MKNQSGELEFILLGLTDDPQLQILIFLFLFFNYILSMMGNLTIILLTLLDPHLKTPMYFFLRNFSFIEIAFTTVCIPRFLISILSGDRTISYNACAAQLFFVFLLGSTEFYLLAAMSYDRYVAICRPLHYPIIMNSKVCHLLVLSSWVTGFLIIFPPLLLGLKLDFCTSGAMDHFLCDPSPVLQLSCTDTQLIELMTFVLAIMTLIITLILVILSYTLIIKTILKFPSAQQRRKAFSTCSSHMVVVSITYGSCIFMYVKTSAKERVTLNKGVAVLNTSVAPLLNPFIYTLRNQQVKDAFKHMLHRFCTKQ
How it was run: as §1

UniProt Q8VG77 = target: T5, UniProt Q8VG77
T5 sequence (whole entry): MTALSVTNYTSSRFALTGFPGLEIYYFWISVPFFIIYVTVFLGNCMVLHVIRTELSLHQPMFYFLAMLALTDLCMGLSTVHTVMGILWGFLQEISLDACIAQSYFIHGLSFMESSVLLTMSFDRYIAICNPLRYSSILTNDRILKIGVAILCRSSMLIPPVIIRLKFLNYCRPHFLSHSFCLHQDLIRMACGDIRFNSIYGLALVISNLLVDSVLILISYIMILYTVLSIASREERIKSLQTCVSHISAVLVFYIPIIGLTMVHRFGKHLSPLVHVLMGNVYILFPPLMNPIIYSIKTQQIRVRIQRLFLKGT
How it was run: as §1

UniProt Q8VG96 = target: T6, UniProt Q8VG96
T6 sequence (whole entry): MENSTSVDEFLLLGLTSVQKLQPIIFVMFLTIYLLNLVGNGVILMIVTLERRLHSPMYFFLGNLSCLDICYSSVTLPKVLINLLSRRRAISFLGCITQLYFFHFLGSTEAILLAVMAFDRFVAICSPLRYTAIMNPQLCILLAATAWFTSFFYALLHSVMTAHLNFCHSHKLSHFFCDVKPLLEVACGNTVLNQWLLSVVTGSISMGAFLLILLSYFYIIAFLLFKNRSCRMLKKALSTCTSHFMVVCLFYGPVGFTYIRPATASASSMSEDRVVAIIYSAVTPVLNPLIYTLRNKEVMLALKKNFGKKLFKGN
How it was run: as §1

UniProt Q8VGB9 = target: T7, UniProt Q8VGB9
T7 sequence (whole entry): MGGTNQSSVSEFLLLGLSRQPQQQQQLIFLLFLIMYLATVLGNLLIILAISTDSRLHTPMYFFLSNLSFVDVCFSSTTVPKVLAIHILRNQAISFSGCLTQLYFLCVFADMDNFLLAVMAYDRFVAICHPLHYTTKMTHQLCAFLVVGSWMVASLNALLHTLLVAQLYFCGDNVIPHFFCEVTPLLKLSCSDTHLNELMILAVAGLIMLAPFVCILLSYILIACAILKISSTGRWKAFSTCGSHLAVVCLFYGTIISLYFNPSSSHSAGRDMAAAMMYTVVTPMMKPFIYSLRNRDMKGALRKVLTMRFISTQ
How it was run: as §1

UniProt Q8VGC6 = target: T8, UniProt Q8VGC6
T8 sequence (whole entry): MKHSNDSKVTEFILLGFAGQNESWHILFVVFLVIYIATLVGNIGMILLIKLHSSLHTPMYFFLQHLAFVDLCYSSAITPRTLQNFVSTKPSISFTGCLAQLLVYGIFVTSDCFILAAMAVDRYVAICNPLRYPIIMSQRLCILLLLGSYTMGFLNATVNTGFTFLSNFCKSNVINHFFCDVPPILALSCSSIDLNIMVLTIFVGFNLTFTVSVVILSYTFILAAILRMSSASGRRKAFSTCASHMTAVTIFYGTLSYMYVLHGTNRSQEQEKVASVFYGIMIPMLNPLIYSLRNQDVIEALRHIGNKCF
How it was run: as §1

UniProt Q8VGD7 = target: T9, UniProt Q8VGD7
T9 sequence (whole entry): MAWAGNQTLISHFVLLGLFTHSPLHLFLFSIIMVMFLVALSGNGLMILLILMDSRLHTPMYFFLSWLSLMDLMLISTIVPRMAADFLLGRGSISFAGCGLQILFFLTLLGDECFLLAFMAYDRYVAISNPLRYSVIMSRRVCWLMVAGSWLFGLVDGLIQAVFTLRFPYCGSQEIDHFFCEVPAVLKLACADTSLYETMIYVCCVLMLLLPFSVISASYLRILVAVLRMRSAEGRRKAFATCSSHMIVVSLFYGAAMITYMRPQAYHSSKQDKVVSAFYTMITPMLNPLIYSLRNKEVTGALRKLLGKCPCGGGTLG
How it was run: as §1

UniProt Q8VGH1 = target: T10, UniProt Q8VGH1
T10 sequence (whole entry): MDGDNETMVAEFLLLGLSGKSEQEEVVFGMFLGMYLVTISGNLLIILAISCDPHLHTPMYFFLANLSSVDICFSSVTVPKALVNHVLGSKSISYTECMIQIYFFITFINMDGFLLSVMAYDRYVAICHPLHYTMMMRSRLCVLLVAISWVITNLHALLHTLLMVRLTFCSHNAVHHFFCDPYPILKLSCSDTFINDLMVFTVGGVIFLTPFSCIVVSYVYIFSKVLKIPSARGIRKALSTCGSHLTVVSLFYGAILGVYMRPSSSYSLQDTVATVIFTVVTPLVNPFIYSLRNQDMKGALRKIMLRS
How it was run: as §1

UniProt Q8VGJ1 = target: T11, UniProt Q8VGJ1
T11 sequence (whole entry): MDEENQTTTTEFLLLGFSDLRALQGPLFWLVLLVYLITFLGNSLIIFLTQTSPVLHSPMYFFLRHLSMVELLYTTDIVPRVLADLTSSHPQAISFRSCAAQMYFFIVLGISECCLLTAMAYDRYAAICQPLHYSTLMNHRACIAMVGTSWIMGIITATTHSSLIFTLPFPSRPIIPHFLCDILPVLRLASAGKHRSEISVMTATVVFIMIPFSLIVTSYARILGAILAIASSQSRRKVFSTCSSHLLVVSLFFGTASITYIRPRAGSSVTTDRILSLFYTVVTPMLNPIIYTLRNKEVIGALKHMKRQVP
How it was run: as §1

UniProt Q8VGJ3 = target: T12, UniProt Q8VGJ3
T12 sequence (whole entry): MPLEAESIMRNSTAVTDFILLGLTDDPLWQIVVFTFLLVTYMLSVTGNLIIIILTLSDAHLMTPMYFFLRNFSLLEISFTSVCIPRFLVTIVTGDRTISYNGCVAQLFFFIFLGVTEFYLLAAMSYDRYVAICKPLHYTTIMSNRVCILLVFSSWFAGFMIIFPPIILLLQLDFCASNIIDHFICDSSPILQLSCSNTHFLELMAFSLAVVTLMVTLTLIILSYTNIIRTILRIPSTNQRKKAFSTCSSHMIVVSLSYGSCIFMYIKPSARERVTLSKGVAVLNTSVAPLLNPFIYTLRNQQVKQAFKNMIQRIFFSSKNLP
How it was run: as §1

UniProt Q8VGJ5 = target: T13, UniProt Q8VGJ5
T13 sequence (whole entry): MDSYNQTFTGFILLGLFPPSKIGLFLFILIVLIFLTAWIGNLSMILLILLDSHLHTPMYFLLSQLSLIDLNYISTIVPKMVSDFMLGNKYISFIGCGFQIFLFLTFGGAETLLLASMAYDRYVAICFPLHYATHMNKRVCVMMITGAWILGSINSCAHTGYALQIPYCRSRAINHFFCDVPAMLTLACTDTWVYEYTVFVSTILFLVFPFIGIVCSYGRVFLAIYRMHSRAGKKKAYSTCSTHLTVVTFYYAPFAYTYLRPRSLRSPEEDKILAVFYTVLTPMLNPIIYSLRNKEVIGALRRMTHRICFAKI
How it was run: as §1

UniProt Q8VGL0 = target: T14, UniProt Q8VGL0
T14 sequence (whole entry): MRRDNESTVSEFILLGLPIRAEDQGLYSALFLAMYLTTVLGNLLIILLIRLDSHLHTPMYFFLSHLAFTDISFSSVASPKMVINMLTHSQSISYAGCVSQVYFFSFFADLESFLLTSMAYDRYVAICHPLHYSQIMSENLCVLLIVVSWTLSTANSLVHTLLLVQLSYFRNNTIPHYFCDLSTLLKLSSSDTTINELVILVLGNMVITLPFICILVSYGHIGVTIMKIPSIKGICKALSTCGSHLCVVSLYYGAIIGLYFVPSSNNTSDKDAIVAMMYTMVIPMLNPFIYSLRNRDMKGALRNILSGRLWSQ
How it was run: as §1

UniProt Q8VGL7 = target: T15, UniProt Q8VGL7
T15 sequence (whole entry): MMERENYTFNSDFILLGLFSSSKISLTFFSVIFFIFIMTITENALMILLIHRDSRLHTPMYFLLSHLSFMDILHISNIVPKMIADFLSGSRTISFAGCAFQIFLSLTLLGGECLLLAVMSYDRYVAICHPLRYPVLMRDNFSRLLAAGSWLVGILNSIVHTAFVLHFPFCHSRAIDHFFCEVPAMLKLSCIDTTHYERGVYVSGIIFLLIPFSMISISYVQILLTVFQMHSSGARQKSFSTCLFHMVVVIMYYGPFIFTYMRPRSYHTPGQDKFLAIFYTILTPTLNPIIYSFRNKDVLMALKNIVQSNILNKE
How it was run: as §1

UniProt Q8VG28 = target: UniProt Q8VG28
How it was run: as §1

Measured: odorant receptor agonist call

Sequence of UniProt Q8VG28 (Q8VG28 as listed by the source): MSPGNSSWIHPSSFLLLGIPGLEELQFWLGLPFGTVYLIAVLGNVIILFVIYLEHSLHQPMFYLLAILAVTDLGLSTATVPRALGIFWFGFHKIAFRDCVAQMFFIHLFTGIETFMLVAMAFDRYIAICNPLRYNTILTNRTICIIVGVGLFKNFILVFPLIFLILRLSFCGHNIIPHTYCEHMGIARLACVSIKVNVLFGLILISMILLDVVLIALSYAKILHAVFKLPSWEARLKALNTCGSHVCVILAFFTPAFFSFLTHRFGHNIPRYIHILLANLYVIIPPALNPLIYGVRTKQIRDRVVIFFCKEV

CCCCCC=O
active: UniProt Q8VG77
not listed: UniProt Q8VG28
inactive: all other assays above

CCCCC(=O)O
inactive: all assays above

C=CCOC(=O)CCCCCC
not listed: UniProt Q8VG28
inactive: all other assays above

O=C(c1ccccc1)c1ccccc1
active: UniProt Q8VGJ1
not listed: UniProt Q8VG28
inactive: all other assays above

CCC(=O)C(=O)CC
active: UniProt Q8VGB9
not listed: UniProt Q8VG28
inactive: all other assays above

CCCCCCOC(C)=O
not listed: UniProt Q8VG28
inactive: all other assays above

CCCCCC(=O)CC
active: UniProt Q8VGC6 | UniProt Q8VGJ5
not listed: UniProt Q8VG28
inactive: all other assays above

CCCCCCCC(C)=O
active: UniProt Q8VGC6
not listed: UniProt Q8VG28
inactive: all other assays above

O=C([O-])CCCCCCCC(=O)[O-].[H+].[H+]
inactive: UniProt Q8VG27 | UniProt Q8VG28 | UniProt Q8VG53 | UniProt Q8VG64 | UniProt Q8VGB9 | UniProt Q8VGC6 | UniProt Q8VGJ3 | UniProt Q8VGL0

CCCCCCCCCCO
active: UniProt Q8VGC6
not listed: UniProt Q8VG28
inactive: all other assays above
